Data from ChEMBL document CHEMBL1938365, “Design and synthesis of novel small-molecule inhibitors of the hypoxia inducible factor pathway” (J Med Chem, 2011).
Activity calls are given as the source filed them. The rule behind the calls is not given here.

Tests used:
[1] = target: T1, Hypoxia inducible factors; HIF-1-alpha, HIF-2-alpha (Homo sapiens, UniProt Q16665+Q99814); assay: Inhibition of HIF1 in human LN229 cells after 1 hr preincubation under hypoxic condition measured after 24 hrs by luciferase reporter gene assay; type: cell-based
Summary of the method: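 LN229-HRELux human glioma cells stably carry a luciferase reporter driven by six VEGF-derived HIF response elements. Cells were seeded at 3 × 10^4 per well and held 24 h in normoxia, then pretreated 1 h with compound at 0, 1, 5, 10 or 25 μM (vehicle 1% DMSO). They were then moved to hypoxia (1% O2) for 24 h, lysed and read for luciferase. Reference inhibitor ran alongside; quadruplicate wells; IC50 from concentration curve.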

[2] = test system: LN229; assay: Ratio of KCN-1 IC50 to compound IC50 for HIF1 in human LN229 cells under hypoxic condition; type: cell-based
[3] = target: T1, Hypoxia inducible factors; HIF-1-alpha, HIF-2-alpha; assay: Inhibition of HIF1 in human LN229 cells at 10 uM after 1 hr preincubation under hypoxic condition measured after 24 hrs by luciferase reporter gene assay; type: cell-based
Summary of the method: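 LN229 glioma cells stably transfected with VEGF promoter-luciferase (LN229-VEGF-Luc) were pretreated 1 h in normoxia with 10 μM (final) compound, then kept 24 h in normoxia or hypoxia. Luciferase was read as relative light units against vehicle control; triplicates, mean ± standard deviation.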

[4] = target: Hypoxia-inducible factor 1-alpha (Homo sapiens) (UniProt Q16665); assay: Inhibition of hypoxia-induced HIF1alpha accumulation in human LN229 cells at 20 uM after 1 hr preincubation measured after 24 hrs by Western blot analysis; type: functional, cell-based; conditions: LN-229
Chain of Hypoxia-inducible factor 1-alpha (Homo sapiens) (Q16665 whole entry, looked up): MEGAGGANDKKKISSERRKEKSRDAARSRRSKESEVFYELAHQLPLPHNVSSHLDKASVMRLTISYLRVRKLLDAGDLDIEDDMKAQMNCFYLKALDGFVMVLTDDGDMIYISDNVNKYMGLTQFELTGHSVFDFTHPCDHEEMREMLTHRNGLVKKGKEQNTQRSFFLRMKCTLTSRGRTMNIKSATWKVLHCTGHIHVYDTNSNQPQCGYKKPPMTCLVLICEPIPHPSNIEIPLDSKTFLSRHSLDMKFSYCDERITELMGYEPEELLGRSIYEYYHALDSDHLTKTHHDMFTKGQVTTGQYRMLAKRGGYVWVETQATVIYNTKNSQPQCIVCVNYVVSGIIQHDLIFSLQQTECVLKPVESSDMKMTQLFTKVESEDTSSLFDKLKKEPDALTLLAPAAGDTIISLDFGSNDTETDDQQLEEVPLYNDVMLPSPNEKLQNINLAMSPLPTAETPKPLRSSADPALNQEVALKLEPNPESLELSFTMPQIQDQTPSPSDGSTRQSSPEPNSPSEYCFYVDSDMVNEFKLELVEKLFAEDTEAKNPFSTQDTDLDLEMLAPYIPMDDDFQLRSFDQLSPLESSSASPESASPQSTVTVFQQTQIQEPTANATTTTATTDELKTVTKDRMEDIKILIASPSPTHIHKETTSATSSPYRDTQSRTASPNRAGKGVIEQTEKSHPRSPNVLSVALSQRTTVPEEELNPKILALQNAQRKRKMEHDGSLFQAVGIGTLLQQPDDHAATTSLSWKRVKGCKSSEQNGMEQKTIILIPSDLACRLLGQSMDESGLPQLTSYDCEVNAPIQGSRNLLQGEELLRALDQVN
Summary of the method: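 Western blot for HIF-1α in LN229 cells after 1 h pretreatment with inhibitor at 20 μM final (bortezomib control 100 nM), followed by 24 h in normoxia or hypoxia.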

| SMILES | IC50 [1] [µM] | further results |
| --- | --- | --- |
| COc1ccc(S(=O)(=O)N(Cc2ccc3c(c2)CC(C)(C)O3)C2CCCCCC2)cc1OC | 9.1 | – |
| COc1ccc(S(=O)(=O)N(Cc2ccc3c(c2)CC(C)(C)O3)c2ccccc2)cc1OC | 0.306 | Ratio IC50 [2]: > 2; HIF1 inhibition activity call (active/inactive) [3]: Active; inhibition [4]: Active |
| COc1ccc(S(=O)(=O)N(Cc2cnc3ccccc3c2)c2ccccc2)cc1OC | 3.5 | – |
| CC1(C)C=Cc2nc(CN(c3ccccc3)S(=O)(=O)c3ccc4c(c3)OCO4)ccc2O1 | 6.5 | – |
| COc1ccc(S(=O)(=O)N(Cc2ccc3c(c2)CC(C)(C)O3)C2CCCC2)cc1OC | 0.378 | HIF1 inhibition activity call (active/inactive) [3]: Active; inhibition [4]: inactive |
| COc1c(C(C)n2cnc3ncccc32)ccc2c1C=CC(C)(C)O2 (stereo not drawn) | – | HIF1 inhibition activity call (active/inactive) [3]: Active; inhibition [4]: inactive |
| COc1ccc(S(=O)(=O)N(Cc2ccc3c(c2)CC(C)(C)O3)C2CCCCC2)cc1OC | 8.2 | – |
| CC1(C)C=Cc2nc(CN(c3ccccc3)S(=O)(=O)c3cccc4cccnc34)ccc2O1 | 0.9 | – |
| COc1ccc(S(=O)(=O)N(Cc2ccc3c(n2)C=CC(C)(C)O3)C2CCCCCCC2)cc1OC | 0.7 | – |
| CC1(C)C=Cc2nc(CN(c3ccccc3)S(=O)(=O)C3CC3)ccc2O1 | > 25 | – |
| COc1ccc(S(=O)(=O)N(Cc2ccc3c(n2)C=CC(C)(C)O3)c2ccccc2)cc1OC | 1.3 | – |
| COc1ccc(S(=O)(=O)N(Cc2ccc3c(n2)C=CC(C)(C)O3)C2CCCCC2)cc1OC | 0.8 | – |
| COc1ccc(S(=O)(=O)N(Cc2cc3c(cn2)OC(C)(C)C=C3)C2CCCCC2)cc1OC | 1.1 | – |
| COc1ccc(S(=O)(=O)N(Cc2ccc3c(c2)C=CC(C)(C)O3)c2ccccc2)cc1OC | – | HIF1 inhibition activity call (active/inactive) [3]: Active; inhibition [4]: inactive |
| CC1(C)C=Cc2nc(CN(c3ccccc3)S(=O)(=O)C3CCCCC3)ccc2O1 | 0.4 | – |
| COc1ccc(S(=O)(=O)N(Cc2ccc3c(n2)C=CC(C)(C)O3)c2ccc3c(c2)CCCC3)cc1OC | 6.2 | – |
| CC1(C)C=Cc2nc(CN(c3ccccc3)S(=O)(=O)c3ccc4c(c3)OCCO4)ccc2O1 | 0.9 | – |
| CC(C)C[C@H](NC(=O)[C@H](Cc1ccccc1)NC(=O)c1cnccn1)B(O)O | – | inhibition [4]: Active |
| COc1ccc(S(=O)(=O)N(Cc2cnc3c(c2)C=CC(C)(C)O3)C2CCCCC2)cc1OC | > 25 | – |
| CCCCS(=O)(=O)N(Cc1ccc2c(n1)C=CC(C)(C)O2)c1ccccc1 | 5 | – |
| COc1ccc(S(=O)(=O)N(Cc2ccc3c(n2)C=CC(C)(C)O3)C2CCCC2)cc1OC | 0.6 | – |
| COc1ccc(S(=O)(=O)N(Cc2ccc3c(n2)C=CC(C)(C)O3)c2ccc(F)cc2)cc1OC | 5.7 | – |
| CC1(C)C=Cc2nc(CN(c3ccccc3)S(=O)(=O)c3ccc(-c4ccccc4)cc3)ccc2O1 | 3.4 | – |
| COc1ccc(N(Cc2ccc3c(n2)C=CC(C)(C)O3)S(=O)(=O)c2ccc(OC)c(OC)c2)cc1OC | > 25 | – |
| COc1ccc(S(=O)(=O)N(Cc2ccc3c(n2)C=CC(C)(C)O3)C2CCCCCC2)cc1OC | 6.6 | – |

Now from value to molecule, other results behind:

| IC50 [1] [µM] | SMILES | further results |
| --- | --- | --- |
| > 25 | Cc1ccc(NCc2ccc3c(c2)C=CC(C)(C)O3)c(C)c1 | – |
| 3 | COc1ccc(NCc2ccc3c(c2)C=CC(C)(C)O3)cc1OC | – |
| 5 | COc1ccc(N(C)Cc2ccc3c(c2)C=CC(C)(C)O3)cc1OC | – |
| 8.4 | CN(Cc1ccc2c(c1)C=CC(C)(C)O2)c1ccccn1 | – |
| 3.5 | COc1ccc(S(=O)(=O)N(Cc2ccc3c(c2)C=CC(C)(C)O3)C(C)(C)C)cc1OC | – |
| 0.9 | CCCCN(Cc1ccc2c(n1)C=CC(C)(C)O2)S(=O)(=O)c1ccc(OC)c(OC)c1 | – |
| 0.478 | CCCCN(Cc1ccc2c(c1)CC(C)(C)O2)S(=O)(=O)c1ccc(OC)c(OC)c1 | HIF1 inhibition activity call (active/inactive) [3]: Active; inhibition [4]: inactive |
| 2.6 | Cc1ccc(N(C)Cc2ccc3c(c2)C=CC(C)(C)O3)c(C)c1 | – |
| 8.5 | CC1(C)C=Cc2cc(CNc3ccccn3)ccc2O1 | – |
| 3.1 | COc1ccc(S(=O)(=O)N(Cc2ccc3c(c2)C=CC(C)(C)O3)C(C)C)cc1OC | – |
| 6.4 | CCCS(=O)(=O)N(Cc1ccc2c(n1)C=CC(C)(C)O2)c1ccccc1 | – |
| 1.4 | COc1ccc(S(=O)(=O)N(Cc2cc3c(cn2)OC(C)(C)C=C3)c2ccccc2)cc1 | – |
| 0.5 | COc1ccc(S(=O)(=O)N(Cc2ccc3c(c2)C=CC(C)(C)O3)C2CCCC2)cc1OC | HIF1 inhibition activity call (active/inactive) [3]: Active; inhibition [4]: Active |
| 1.6 | COc1ccc(S(=O)(=O)N(CCC(C)C)Cc2ccc3c(c2)C=CC(C)(C)O3)cc1OC | – |
| 3.3 | CCCCN(Cc1ccc2c(c1)C=CC(C)(C)O2)S(=O)(=O)c1ccc(OC)c(OC)c1 | – |
| 2.1 | CC1(C)C=Cc2cc(CN(c3ccccc3)S(=O)(=O)c3cc(Cl)ccc3Cl)ccc2O1 | – |
| > 25 | CC1(C)C=Cc2cc(CNc3ccccc3Br)ccc2O1 | – |

| IC50 [1] [µM] | SMILES | further results |
| --- | --- | --- |
| 2.2 | CCC1(C)C=Cc2cc(CN(c3ccccc3)S(=O)(=O)c3ccc(OC)c(OC)c3)ccc2O1 (stereo not drawn) | – |
| 5.8 | CC(C)c1ccc(S(=O)(=O)N(Cc2cc3c(cn2)OC(C)(C)C=C3)C2CCCCC2)cc1 | – |
| 1.3 | C#CCN(Cc1ccc2c(c1)C=CC(C)(C)O2)S(=O)(=O)c1ccc(OC)c(OC)c1 | – |
| > 25 | CC1(C)C=Cc2cc(CN(c3ccccc3)S(=O)(=O)c3ccc(Br)cc3OC(F)(F)F)ccc2O1 | – |
| 1.8 | CC1(C)C=Cc2cc(CN(c3ccccc3)S(=O)(=O)c3ccc([N+](=O)[O-])cc3)ncc2O1 | – |
| 3.4 | C=CCN(Cc1ccc2c(c1)C=CC(C)(C)O2)S(=O)(=O)c1ccc(OC)c(OC)c1 | – |
| 0.6 | COc1ccc(S(=O)(=O)N(Cc2ccc3c(c2)C=CC(C)(C)O3)c2ccccc2)cc1 | – |
| 0.5 | Cc1cc(C)cc(S(=O)(=O)N(Cc2ccc3c(c2)C=CC(C)(C)O3)c2ccccc2)c1 | – |
| 1.5 | COc1ccc(S(=O)(=O)N(Cc2ccc3c(c2)C=CC(C)(C)O3)C2CC2)cc1OC | – |
| 0.28 | COc1ccc(S(=O)(=O)N(Cc2ccc3c(n2)C=CC(C)(C)O3)C2CCC2)cc1OC | Ratio IC50 [2]: > 2; HIF1 inhibition activity call (active/inactive) [3]: Active; inhibition [4]: inactive |
| 13.4 | CC(C)S(=O)(=O)N(Cc1ccc2c(n1)C=CC(C)(C)O2)c1ccccc1 | – |
| > 25 | CC1(C)C=Cc2cc(CNc3ccc(C(=O)O)cc3)ccc2O1 | – |
| 0.9 | CC(C)CS(=O)(=O)N(Cc1ccc2c(n1)C=CC(C)(C)O2)c1ccccc1 | – |
| > 25 | CC1(C)C=Cc2cc(CNc3ccccc3F)ccc2O1 | – |
| 4 | COc1ccc(S(=O)(=O)N(Cc2ccc3c(c2)C=CC(C)(C)O3)C2CCCCC2)cc1OC | – |
| 1.5 | COc1ccc(S(=O)(=O)N(Cc2ccc3c(c2)CC(C)(C)O3)C(C)C)cc1OC | – |
| 2.5 | COc1ccc(S(=O)(=O)N(Cc2cnc3c(c2)C=CC(C)(C)O3)c2ccccc2)cc1OC | – |
